Data published in ChEMBL document CHEMBL1125214, “Synthesis and adenosine receptor affinity of a series of pyrazolo[3,4-d]pyrimidine analogues of 1-methylisoguanosine” (J Med Chem, 1991).

How the values were obtained:
[1] = Hydrophobicity index measured by retention time on a reverse phase HPLC column.; assay type: ADME
[2] = target: T1, Adenosine receptor A1 (Rattus norvegicus) (UniProt P25099); assay: Inhibition of radioligand R[3H]-N6-PIA binding to adenosine A1 receptors in rat whole brain membrane at 20 uM concentration.; assay type: cell membranes
T1 sequence (whole entry): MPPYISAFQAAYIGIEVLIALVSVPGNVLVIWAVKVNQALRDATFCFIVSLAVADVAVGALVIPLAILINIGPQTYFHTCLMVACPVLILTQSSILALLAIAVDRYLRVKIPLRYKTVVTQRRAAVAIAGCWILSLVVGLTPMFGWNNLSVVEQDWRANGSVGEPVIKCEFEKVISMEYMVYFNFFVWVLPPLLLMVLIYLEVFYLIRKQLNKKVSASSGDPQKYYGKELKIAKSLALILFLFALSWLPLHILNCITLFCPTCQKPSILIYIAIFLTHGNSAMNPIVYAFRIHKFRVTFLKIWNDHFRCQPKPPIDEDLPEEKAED
Method in brief: (§1)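 Rat whole-brain synaptosomal membranes were made by sucrose homogenization and 14500g pelleting. They were pretreated with adenosine deaminase (2 IU/mL, 37 °C, 30 min). Assay: membranes at 100-200 µg/mL, 2 nM R-[3H]N6-PIA, 50 mM Tris-HCl pH 7.4 with 1 mM MgCl2, 60 min at 37 °C. Compounds in DMSO. Nonspecific binding defined with 100 µM R-N6-PIA. GF/B filtration and scintillation counting. […] At least three runs in triplicate.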

[3] = target: Adenosine A2 receptor (Rattus norvegicus) (UniProt P29276+P30543); assay: Inhibition of radioligand R[3H]-CGS 21680 binding to adenosine A2 receptors in rat striatal membrane at 20 uM concentration.; assay type: cell membranes; settings: Striatum
Method in brief: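 Striata from male Wistar rats (300-400 g) were homogenized in 50 mM Tris-HCl pH 7.4 with 10 mM MgCl2 and pelleted twice at 48000g. Assay: membranes at 100-200 µg/mL, 5 nM [3H]CGS 21680, 90 min at 23 °C. Nonspecific binding defined with 20 µM 2-chloroadenosine. Filtration and counting as in the A1 assay. Compounds tested at 20 µM; result expressed as % inhibition of control binding.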

Adenosine A2 receptor = Adenosine A2 receptor (Rattus norvegicus, UniProt P29276+P30543); assay: Inhibitory concentration against [3H]CGS 21680 binding to adenosine A2 receptors in rat striatal membrane
[4] = target: Adenosine receptors; A1 & A2 (Rattus norvegicus) (UniProt P29276+P25099+P30543); assay: Ratio of IC50 for A2 and A1 receptor binding; assay type: protein assay
Adenosine receptor A1 [5] = target: T2, Adenosine receptor A1 (Rattus norvegicus, UniProt P25099); assay: Inhibitory concentration against R[3H]-N6-PIA binding to adenosine A1 receptor in rat whole brain membrane; assay type: cell membranes
T2 sequence (P25099 whole entry): T1 sequence (whole entry)
Method in brief: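 Rat whole-brain synaptosomal membranes were made by sucrose homogenization and 14500g pelleting. They were pretreated with adenosine deaminase (2 IU/mL, 37 °C, 30 min). Assay: membranes at 100-200 µg/mL, 2 nM R-[3H]N6-PIA, 50 mM Tris-HCl pH 7.4 with 1 mM MgCl2, 60 min at 37 °C. Compounds in DMSO. Nonspecific binding defined with 100 µM R-N6-PIA. GF/B filtration and scintillation counting. At least three runs in triplicate.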

Adenosine receptor A1 [6] = target: T2, Adenosine receptor A1; assay: Inhibitory concentration against R[3H]-N6-PIA binding to adenosine A1 receptors in rat whole brain membrane; assay type: cell membranes; method in brief: as §1

Cn1c(=O)[nH]c2c(cnn2-c2ccccc2Cl)c1=N
k' [1]: 1.7
inhibition [2]: 7%
inhibition [3]: 0%

Cn1c(=O)[nH]c2c(cnn2-c2ccc(N)cc2)c1=N
k' [1]: 0.3
inhibition [2]: 0%
inhibition [3]: 0%

Cn1c(=O)[nH]c2c(cnn2C)c1=N
k' [1]: 0.1
inhibition [2]: 6%
inhibition [3]: 0%

Cn1c(=O)[nH]c2c(cnn2-c2ccccc2[N+](=O)[O-])c1=N
k' [1]: 0.9
inhibition [2]: 5%
inhibition [3]: 7%

N=c1c2cnn(-c3ccccc3)c2[nH]c(=O)n1-c1ccccc1
k' [1]: 5.1
inhibition [2]: 25%
inhibition [3]: 0%

Cn1c(=O)[nH]c2c(cnn2-c2cccc(Br)c2)c1=N
k' [1]: 17.5
inhibition [2]: 40%
inhibition [3]: 1%

CCCn1c(=O)[nH]c2c(cnn2-c2cccc(Cl)c2)c1=N
k' [1]: > 36.5
IC50 (Adenosine A2 receptor): 47.3 µM
inhibition [2]: 68%
Ratio [4]: 3.2
IC50 (Adenosine receptor A1 [5]): 14.6 µM
inhibition [3]: 35%

Cn1c(=O)[nH]c2c(cnn2-c2ccc(Cl)cc2)c1=N
k' [1]: 13.6
inhibition [2]: 37%
inhibition [3]: 0%

CCCn1ncc2c(=N)n(C)c(=O)[nH]c21
k' [1]: 0.8
inhibition [2]: 5%
inhibition [3]: 0%

CCn1c(=O)[nH]c2c(cnn2-c2cccc(Cl)c2)c1=N
k' [1]: 21.9
IC50 (Adenosine A2 receptor): 23.5 µM
inhibition [2]: 70%
Ratio [4]: 1.2
IC50 (Adenosine receptor A1 [5]): 19.8 µM
inhibition [3]: 24%

Cn1c(=O)[nH]c2c(cnn2-c2ccccc2)c1=N
k' [1]: 2.6
inhibition [2]: 30%
inhibition [3]: 7%

Cn1c(=O)[nH]c2c(cnn2-c2cccc(Cl)c2)c1=N
k' [1]: 14.2
inhibition [2]: 53%
IC50 (Adenosine receptor A1 [6]): 16.5 µM
inhibition [3]: 29%

Cn1c(=O)[nH]c2c(cnn2-c2ccc(Br)cc2)c1=N
k' [1]: 18.9
inhibition [2]: 34%
inhibition [3]: 7%

Cn1c(=O)[nH]c2c(cnn2-c2cccc([N+](=O)[O-])c2)c1=N
k' [1]: > 36.5
inhibition [2]: 2%
inhibition [3]: 1%

CCCn1c(=O)[nH]c2c(cnn2-c2ccccc2)c1=N
k' [1]: 7.5
IC50 (Adenosine A2 receptor): 50.2 µM
inhibition [2]: 52%
Ratio [4]: 1
IC50 (Adenosine receptor A1 [5]): 50.7 µM
inhibition [3]: 7%

Cn1c(=O)[nH]c2c(cnn2-c2cccc(F)c2)c1=N
k' [1]: 5.8
inhibition [2]: 44%
inhibition [3]: 22%

Cn1c(=O)[nH]c2c(cnn2-c2ccc([N+](=O)[O-])cc2)c1=N
k' [1]: > 36.5
inhibition [2]: 5%
inhibition [3]: 0%

Cn1c(=O)[nH]c2c(cnn2-c2ccccc2N)c1=N
k' [1]: 0.8
inhibition [2]: 0%
inhibition [3]: 0%

Cn1c(=O)[nH]c2c(cnn2-c2ccccc2Br)c1=N
k' [1]: 1.8
inhibition [2]: 6%
inhibition [3]: 0%

Cn1c(=O)[nH]c2c(cnn2-c2ccccc2F)c1=N
k' [1]: 1.1
inhibition [2]: 8%
inhibition [3]: 0%

CCn1c(=O)[nH]c2c(cnn2-c2ccccc2)c1=N
k' [1]: 4.2
IC50 (Adenosine A2 receptor): 81.8 µM
inhibition [2]: 58%
Ratio [4]: 4.1
IC50 (Adenosine receptor A1 [5]): 20.1 µM
inhibition [3]: 16%

CCCCn1c(=O)[nH]c2c(cnn2-c2ccccc2)c1=N
k' [1]: 18.5
IC50 (Adenosine A2 receptor): 24.8 µM
inhibition [2]: 72%
Ratio [4]: 2.6
IC50 (Adenosine receptor A1 [5]): 9.6 µM
inhibition [3]: 21%

Cn1c(=O)[nH]c2c(cnn2-c2cc(Cl)cc(Cl)c2)c1=N
k' [1]: > 36.5
inhibition [2]: 29%
inhibition [3]: 0%

Cn1c(=O)[nH]c2c(cnn2-c2ccc(Cl)cc2Cl)c1=N
k' [1]: 7.1
inhibition [2]: 9%
inhibition [3]: 0%

CCCCn1c(=O)[nH]c2c(cnn2-c2cccc(Cl)c2)c1=N
k' [1]: > 36.5
IC50 (Adenosine A2 receptor): 19.2 µM
inhibition [2]: 58%
inhibition [3]: 38%

Cn1c(=O)[nH]c2c(cnn2-c2cccc(N)c2)c1=N
k' [1]: 0.7
inhibition [2]: 0%
inhibition [3]: 0%

Cn1c(=O)[nH]c2c(cnn2-c2cc(Cl)ccc2Cl)c1=N
k' [1]: 4.8
inhibition [2]: 1%
inhibition [3]: 3%

Cn1c(=O)[nH]c2c(cnn2-c2ccc(F)cc2)c1=N
k' [1]: 4.1
inhibition [2]: 26%
inhibition [3]: 0%
